# Measured values reported in ChEMBL document CHEMBL3046016, “Antifeedant and growth inhibitory effects of some neo-clerodane diterpenoids isolated from Clerodendron species (Verbenaceae) on Earias vitella and Spodoptera litura” (2003).
# Key:
# Format in all cases: functional
# [1] = tested on: Spodoptera litura; assay: Insecticidal activity against third-instar larval stage of Spodoptera litura in compound-treated castor leaves assessed as larval mortality at 10 ug/cm2 relative to control
# [2] = tested on: Earias vittella; assay: Insecticidal activity against third-instar larval stage of Earias vitella assessed as larval mortality at 5 ug/cm3 administered through artificial diet containing Abelmoschus esculentus seed powder (reference value: 4%)
# [3] = tested on: Earias vittella; assay: Insecticidal activity against female adult Earias vitella assessed as adult longevity time at 5 ug/cm3 administered through artificial diet containing Abelmoschus esculentus seed powder (reference value: 8.6 +/- 0.48 days)
# [4] = tested on: Spodoptera litura; assay: Antifeedant activity against third-instar larval stage of Spodoptera litura in compound-treated castor leaves assessed as decrease in diet consumption at 10 ug/cm2 after 24 hr by no-choice leaf disk assay relative to acetone-treated control; parameters: scale not given: the % may be the effect or the level left
# Summary of the method: (§1)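 Larvae were reared on castor leaves at 25 ± 2 °C. In a no-choice test, compound in acetone was painted on the abaxial side of castor leaf disks and air-dried. Five freshly molted third-instar larvae, starved 4 h, were placed per Petri dish with wet cotton. There were five replicates. After 24 h, consumed leaf area was read on a leaf area meter. %AF = 100 − (treated/control)×100.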
# [5] = tested on: Earias vittella; assay: Insecticidal activity against adult Earias vitella assessed as adult deformity at 10 ug/cm3 administered through artificial diet containing Abelmoschus esculentus seed powder (reference value: 4%)
# [6] = tested on: Earias vittella; assay: Insecticidal activity against pupal stage of Earias vitella assessed as pupal weight at 10 ug/cm3 administered through artificial diet containing Abelmoschus esculentus seed powder (reference value: 88.2 +/- 4.01 mg)
# [7] = tested on: Earias vittella; assay: Insecticidal activity against male adult Earias vitella assessed as adult longevity time at 10 ug/cm3 administered through artificial diet containing Abelmoschus esculentus seed powder (reference value: 8.2 +/- 0.4 days)
# [8] = tested on: Spodoptera litura; assay: Insecticidal activity against adult Spodoptera litura in compound-treated castor leaves assessed as adult deformity at 5 ug/cm2 relative to control
# [9] = tested on: Earias vittella; assay: Insecticidal activity against adult Earias vitella assessed as adult emergence at 10 ug/cm3 administered through artificial diet containing Abelmoschus esculentus seed powder (reference value: 88%)
# [10] = tested on: Earias vittella; assay: Insecticidal activity against third-instar larval stage of Earias vitella assessed as total larval duration time at 5 ug/cm3 administered through artificial diet containing Abelmoschus esculentus seed powder (reference value: 8.2 +/- 0.48 days)
# [11] = tested on: Spodoptera litura; assay: Antifeedant activity against third-instar larval stage of Spodoptera litura in compound-treated castor leaves assessed as decrease in diet consumption at 5 ug/cm2 after 24 hr by no-choice leaf disk assay relative to acetone-treated control; parameters: scale not given: the % may be the effect or the level left; summary of the method: as §1
# [12] = tested on: Earias vittella; assay: Insecticidal activity against male adult Earias vitella assessed as adult longevity time at 5 ug/cm3 administered through artificial diet containing Abelmoschus esculentus seed powder (reference value: 8.2 +/- 0.4 days)
# [13] = tested on: Spodoptera litura; assay: Insecticidal activity against pupal stage of Spodoptera litura in compound-treated castor leaves assessed as pupal mortality at 5 ug/cm2 relative to control
# [14] = tested on: Spodoptera litura; assay: Insecticidal activity against pupal stage of Spodoptera litura in compound-treated castor leaves assessed as pupal duration time at 5 ug/cm2 (reference value: 9.2 +/- 0.74 days)
# [15] = tested on: Earias vittella; assay: Insecticidal activity against female adult Earias vitella assessed as adult longevity time at 10 ug/cm3 administered through artificial diet containing Abelmoschus esculentus seed powder (reference value: 8.6 +/- 0.48 days)
# [16] = tested on: Earias vittella; assay: Insecticidal activity against pupal stage of Earias vitella assessed as pupal mortality at 5 ug/cm3 administered through artificial diet containing Abelmoschus esculentus seed powder (reference value: 8%)
# [17] = tested on: Earias vittella; assay: Insecticidal activity against third-instar larval stage of Earias vitella assessed as larval mortality at 10 ug/cm3 administered through artificial diet containing Abelmoschus esculentus seed powder (reference value: 4%)
# [18] = tested on: Spodoptera litura; assay: Insecticidal activity against female adult Spodoptera litura in compound-treated castor leaves assessed as adult longevity time at 10 ug/cm2 (reference value: 10 +/- 0.63 days)
# [19] = tested on: Spodoptera litura; assay: Insecticidal activity against female adult Spodoptera litura in compound-treated castor leaves assessed as adult longevity time at 5 ug/cm2 (reference value: 10 +/- 0.63 days)
# [20] = tested on: Spodoptera litura; assay: Insecticidal activity against third-instar larval stage of Spodoptera litura in compound-treated castor leaves assessed as total larval duration time at 10 ug/cm2 (reference value: 12.4 +/- 0.48 days)
# [21] = tested on: Spodoptera litura; assay: Insecticidal activity against pupal stage of Spodoptera litura in compound-treated castor leaves assessed as pupal duration time at 10 ug/cm2 (reference value: 9.2 +/- 0.74 days)
# [22] = tested on: Earias vittella; assay: Insecticidal activity against adult Earias vitella assessed as adult deformity at 5 ug/cm3 administered through artificial diet containing Abelmoschus esculentus seed powder (reference value: 4%)
# [23] = tested on: Spodoptera litura; assay: Insecticidal activity against third-instar larval stage of Spodoptera litura in compound-treated castor leaves assessed as total larval duration time at 5 ug/cm2 (reference value: 12.4 +/- 0.48 days)
# [24] = tested on: Earias vittella; assay: Insecticidal activity against pupal stage of Earias vitella assessed as pupal duration time at 5 ug/cm3 administered through artificial diet containing Abelmoschus esculentus seed powder (reference value: 6.4 +/- 0.21 days)
# [25] = tested on: Earias vittella; assay: Insecticidal activity against adult Earias vitella assessed as adult emergence at 5 ug/cm3 administered through artificial diet containing Abelmoschus esculentus seed powder (reference value: 88%)
# [26] = tested on: Spodoptera litura; assay: Insecticidal activity against adult Spodoptera litura in compound-treated castor leaves assessed as adult deformity at 10 ug/cm2 relative to control
# [27] = tested on: Earias vittella; assay: Insecticidal activity against pupal stage of Earias vitella assessed as pupal mortality at 10 ug/cm3 administered through artificial diet containing Abelmoschus esculentus seed powder (reference value: 8%)
# [28] = tested on: Spodoptera litura; assay: Insecticidal activity against pupal stage of Spodoptera litura in compound-treated castor leaves assessed as pupal mortality at 10 ug/cm2 relative to control
# [29] = tested on: Spodoptera litura; assay: Insecticidal activity against male adult Spodoptera litura in compound-treated castor leaves assessed as adult longevity time at 10 ug/cm2 (reference value: 9.4 +/- 0.48 days)
# [30] = tested on: Spodoptera litura; assay: Insecticidal activity against third-instar larval stage of Spodoptera litura in compound-treated castor leaves assessed as larval mortality at 5 ug/cm2 relative to control
# [31] = tested on: Spodoptera litura; assay: Insecticidal activity against male adult Spodoptera litura in compound-treated castor leaves assessed as adult longevity time at 5 ug/cm2 (reference value: 9.4 +/- 0.48 days)
# [32] = tested on: Earias vittella; assay: Insecticidal activity against pupal stage of Earias vitella assessed as pupal weight at 5 ug/cm3 administered through artificial diet containing Abelmoschus esculentus seed powder (reference value: 88.2 +/- 4.01 mg)
# [33] = tested on: Spodoptera litura; assay: Insecticidal activity against adult Spodoptera litura in compound-treated castor leaves assessed as adult emergence at 5 ug/cm2 relative to control
# [34] = tested on: Spodoptera litura; assay: Insecticidal activity against adult Spodoptera litura in compound-treated castor leaves assessed as adult emergence at 10 ug/cm2 relative to control
# [35] = tested on: Earias vittella; assay: Antifeedant activity against third-instar larval stage of Earias vitella assessed as decrease in diet consumption at 5 ug/cm3 administered through artificial diet containing Abelmoschus esculentus seed powder after 24 hr relative to acetone-treated control; parameters: scale not given: the % may be the effect or the level left
# Summary of the method: (§2)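 Artificial diet was modified Klein medium with bhendi (Abelmoschus esculentus) seed powder in place of alfalfa. Compound in acetone was mixed into bhendi meal 12 h before diet preparation so the solvent evaporated. One 3 g diet cube was given to five freshly molted third-instar larvae in a muslin-covered container. After 24 h the cubes were weighed. %AF = 100 − (treated/control)×100.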
# [36] = tested on: Spodoptera litura; assay: Insecticidal activity against pupal stage of Spodoptera litura in compound-treated castor leaves assessed as pupal weight at 10 ug/cm2 (reference value: 302.4 +/- 5.9 mg)
# [37] = tested on: Earias vittella; assay: Insecticidal activity against third-instar larval stage of Earias vitella assessed as total larval duration time at 10 ug/cm3 administered through artificial diet containing Abelmoschus esculentus seed powder (reference value: 8.2 +/- 0.48 days)
# [38] = tested on: Spodoptera litura; assay: Insecticidal activity against pupal stage of Spodoptera litura in compound-treated castor leaves assessed as pupal weight at 5 ug/cm2 (reference value: 302.4 +/- 5.9 mg)
# [39] = tested on: Spodoptera littoralis; assay: Antifeedant activity against Spodoptera littoralis assessed as decrease in diet consumption at 200 ppm after 2 hr by leaf disk assay relative to control; parameters: scale not given: the % may be the effect or the level left
# [40] = tested on: Earias vittella; assay: Insecticidal activity against pupal stage of Earias vitella assessed as pupal duration time at 10 ug/cm3 administered through artificial diet containing Abelmoschus esculentus seed powder (reference value: 6.4 +/- 0.21 days)
# [41] = tested on: Earias vittella; assay: Antifeedant activity against third-instar larval stage of Earias vitella assessed as decrease in diet consumption at 10 ug/cm3 administered through artificial diet containing Abelmoschus esculentus seed powder after 24 hr relative to acetone-treated control; parameters: scale not given: the % may be the effect or the level left; summary of the method: as §2
compound,measurement,setting,value
CC(=O)OC[C@@]12[C@@H](OC(C)=O)C[C@@H](C)[C@](C)([C@@H]3C[C@H]4C=CO[C@H]4O3)[C@H]1CC[C@H](OC(C)=O)[C@]21CO1 [3-EPICARYOPTIN],mortality at 10 µg/cm2,[1],36%
same,mortality,[2],8%
same,Time,[3],6.2 days
same,Activity,[4],82.6%
same,Activity,[5],8%
same,Activity,[6],53.2 mg
same,Time,[7],5.6 days
same,Activity,[8],8.8%
same,Activity,[9],52%
same,Time,[10],10 days
same,Activity,[11],73.4%
same,Time,[12],5.8 days
same,mortality at 5 µg/cm2,[13],26.5%
same,Time,[14],11 days
same,Time,[15],5.8 days
same,mortality,[16],30%
same,mortality,[17],12%
same,Time,[18],6 days
same,Time,[19],7.2 days
same,Time,[20],14.5 days
same,Time,[21],11.8 days
same,Activity,[22],8%
same,Time,[23],14 days
same,Time,[24],8.8 days
same,Activity,[25],60.4%
same,Activity,[26],12.8%
same,mortality,[27],40%
same,mortality at 10 µg/cm2,[28],30%
same,Time,[29],6.4 days
same,mortality at 5 µg/cm2,[30],24%
same,Time,[31],7.4 days
same,Activity,[32],57.4 mg
same,Activity,[33],64.8%
same,Activity,[34],56.8%
same,Activity,[35],73%
same,Activity,[36],250.2 mg
same,Time,[37],10.3 days
same,Activity,[38],261.6 mg
same,Activity,[39],100%
same,Time,[40],10.2 days
same,Activity,[41],79.76%
